# Columns and labels:
# Assay type in all cases: functional, cell-based
# [1] = Cytotoxicity against human HL60/TX1000 cells after 72 hrs by MTT assay; conditions: HL60/TX1000, 72 h
# Outline: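 HL-60/TX1000 cells (Taxol-resistant HL-60 subline selected by stepwise Taxol exposure; overexpress MDR1/P-glycoprotein) grown in RPMI1640 with 10% FC plus penicillin/streptomycin, split every third day, set to 2 · 10⁵ cells/mL the day before the experiment, and used in exponential growth. Compounds were diluted into medium from 1 mM DMSO stock and tested at various concentrations for 72 h. IC50 was read by […] tetrazolium assay.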
# P388 = experiment: Cytotoxicity against mouse P388 cells after 72 hrs […]; conditions: P388, 72 h
# HL-60 = experiment: Cytotoxicity against human HL60 cells after 72 hrs […]; conditions: HL-60, 72 h
# [2] = Cytotoxicity against human MESSA cells after 72 hrs […]; conditions: MES-SA
# [3] = Cytotoxicity against human MDA435 cells after 72 hrs […]; conditions: MDA-MB-435, 72 h
# [4] = Cytotoxicity against human MESSA/DX5 cells after 72 hrs […]; conditions: MES-SA/Dx5, 72 h
# DU-145 = experiment: Cytotoxicity against human DU145 cells after 72 hrs […]; conditions: DU-145, 72 h
Structure (SMILES),IC50 [1] [µM],also measured
Cc1cnc(NC(=O)C(=O)c2cn(Cc3ccc(Cl)cc3)c3ccccc23)s1,0.05,
O=C(Nc1ccon1)C(=O)c1cn(Cc2ccc(Cl)cc2)c2ccccc12,0.05,
O=C(Nc1cccc2cccnc12)C(=O)c1cn(Cc2ccc(Cl)cc2)c2ccccc12,> 10,
O=C(Nc1ccno1)C(=O)c1cn(Cc2ccc(Cl)cc2)c2ccccc12,0.05,
O=C(Nc1ccccn1)C(=O)c1cn(Cc2ccc(Cl)cc2)c2ccccc12,> 10,
Cc1cc(NC(=O)C(=O)c2cc(Cc3ccc(Cl)cc3)n3ccccc23)sn1,0.06,
O=C(Nc1nncs1)C(=O)c1cn(Cc2ccc(Cl)cc2)c2ccccc12,0.1,
Cc1nsc(NC(=O)C(=O)c2cn(Cc3ccc(Cl)cc3)c3ccccc23)c1Cl,5,
Cc1ccc2cc(NC(=O)C(=O)c3cn(Cc4ccc(Cl)cc4)c4ccccc34)ccc2n1,0.5,
O=C(Nc1noc2ccccc12)C(=O)c1cn(Cc2ccc(Cl)cc2)c2ccccc12,> 10,
Cc1cc(NC(=O)C(=O)c2cn(Cc3ccc(Cl)cc3)c3ccccc23)sn1,0.01,
NC(=O)c1ccc(NC(=O)C(=O)c2cn(Cc3ccc(Cl)cc3)c3ccccc23)nc1,0.05,
Cc1cc(NC(=O)C(=O)c2cn(Cc3ccc(Cl)cc3)c3ccccc23)no1,0.05,
CSc1nnc(NC(=O)C(=O)c2cn(Cc3ccc(Cl)cc3)c3ccccc23)s1,1,
O=C(Nc1cccnc1)C(=O)c1cn(Cc2ccc(Cl)cc2)c2ccccc12,6,
C[n+]1ccc(NC(=O)C(=O)c2cn(Cc3ccc(Cl)cc3)c3ccccc23)cc1,> 10,
CC(C)(C)c1csc(NC(=O)C(=O)c2cn(Cc3ccc(Cl)cc3)c3ccccc23)n1,5,
Cc1cc(NC(=O)C(=O)c2cn(Cc3ccc(Cl)cc3)c3ccccc23)on1,0.05,
O=C(Nc1ccc2ncccc2c1)C(=O)c1cn(Cc2ccc(Cl)cc2)c2ccccc12,0.05,
O=C(Nn1cnnc1)C(=O)c1cn(Cc2ccc(Cl)cc2)c2ccccc12,> 10,
O=C(Nc1ccncc1)C(=O)c1cn(Cc2ccc(Cl)cc2)c2ccccc12 [INDIBULIN],0.05,
CC(=O)O[C@H]1C(=O)[C@@]2(C)[C@H]([C@H](OC(=O)c3ccccc3)[C@]3(O)C[C@H](OC(=O)[C@H](O)[C@@H](NC(=O)c4ccccc4)c4ccccc4)C(C)=C1C3(C)C)[C@]1(OC(C)=O)CO[C@@H]1C[C@@H]2O [PACLITAXEL],,IC50 (P388): 0.01 µM
Cc1cc(NC(=O)C(=O)c2cc(Cc3ccc(C#N)cc3)n3ccccc23)sn1 [ROSABULIN],0.02,IC50 (HL-60): 0.05 µM; IC50 [2]: 0.01 µM; IC50 [3]: 0.05 µM; IC50 [4]: 0.05 µM; IC50 (DU-145): 0.05 µM; IC50 (P388): 0.01 µM
